SIAE primary: human SIAE inhibition, primary screen | actives 0.69% (n = 370,000) | AID 1053197 | inhibition, % at 9.66 µM | Q9HAT2 | SIAE FP-Rh probe binding, fluorescence polarization;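 active = inhibition above a cutoff: mean of compounds within the control limits plus 3 SD of those, cut at about 17% in these data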;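 also: 0% = plate median of compound wells and 100% = probe without SIAE protein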
Target sequence (Q9HAT2 whole entry, looked up): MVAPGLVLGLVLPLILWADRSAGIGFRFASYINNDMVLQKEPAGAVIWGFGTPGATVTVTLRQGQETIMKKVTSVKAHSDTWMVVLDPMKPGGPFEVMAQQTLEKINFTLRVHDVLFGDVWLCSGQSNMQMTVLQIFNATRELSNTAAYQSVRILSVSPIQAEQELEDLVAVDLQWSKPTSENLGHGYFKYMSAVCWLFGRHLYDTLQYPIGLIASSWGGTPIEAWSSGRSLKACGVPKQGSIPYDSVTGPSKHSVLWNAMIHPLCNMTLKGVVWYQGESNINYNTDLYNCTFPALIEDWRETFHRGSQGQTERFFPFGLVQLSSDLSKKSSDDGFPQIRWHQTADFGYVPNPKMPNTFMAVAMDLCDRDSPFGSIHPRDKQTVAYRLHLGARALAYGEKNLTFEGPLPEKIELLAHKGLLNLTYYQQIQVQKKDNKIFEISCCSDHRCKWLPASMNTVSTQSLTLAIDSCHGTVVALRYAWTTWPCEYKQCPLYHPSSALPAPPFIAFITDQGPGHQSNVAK
ABHD4 inh: inhibits mouse alpha/beta hydrolase domain 4 | inhibition, % at 8.92 µM | purified mABHD4, FP-Rh probe fluorescence polarization | actives 0.54% (n = 370,000) | Q8VD66;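 active = inhibition exceeding the mean over every tested compound plus 3 SD, cut at about 30% in these data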;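 also: 0% = plate median of compound wells and 100% = S159A mutant with DMSO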
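assay system = mABHD4 protein | compound dosing = single nominal dose of 8.92 µM, 0.89% DMSO final | read-out basis = percent inhibition of probe binding, normalized to plate controls | schedule = Enzyme–compound pre-incubation 45 min, then probe 60 min, both 25 °C | detection = fluorescence polarization, excitation 525 nm, emission 598 nm, BODIPY TMR filters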
TCR-CD3 inh: blocks the human TCR-CD3 interaction; TAMRA-labeled TCR probe fluorescence, biochemical; inhibition, % at 9.4 µM; actives 0.37% (n = 360,000); AID 651800; in the data active = inhibition above about 19%;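 also: recombinant mutant TCR 2C K166C tagged with TAMRA read by polarization; 0% = receptor in buffer alone and 100% = receptor with positive control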
HTRA1 inh: blocks human HTRA1 serine peptidase; actives 0.5% (n = 340,000); recombinant HTRA1, FP-rhodamine activity-based probe, fluorescence polarization; AID 504803; inhibition, % at 5.96 µM; Q92743; in the data active = inhibition above about 36%;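 also: 0% = enzyme with DMSO and 100% = wells lacking enzyme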
Tn6 DDE FP: DD(E)-Tn6 binding inhibition, primary FP screen | actives 0.21% (n = 370,000) | AID 720509 | Fibrin DD(E) TRITC-Tn6 fluorescence polarization displacement | inhibition, % at 8.3 µM;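 active = inhibition above a per-campaign cutoff: mean of compounds within control limits plus 3 SD, cut at about 15% in these data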;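 also: 0% = median of all compound wells on the plate and 100% = blocking peptide control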
DDE Tn7 FP inh: inhibitors of Tn7 peptide binding to human fibrin DD(E); P02675; FP displacement of FITC-Tn7 peptide from fibrin DD(E); 0% = median of compound wells per plate; inhibition, % at 8.3 µM; actives 0.13% (n = 370,000); AID 720508;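 active = inhibition above the mean of compounds falling within the control limits plus 3 SD of them, cut at about 14% in these data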;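 also: 0% = plate median of compound wells and 100% = 10 µM Aha-Tn7 peptide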
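Assay system: human fibrin DD(E) protein / Input: 2 µM fibrin DD(E) / Benchmarks: high control of 10 µM Aha-Tn7 peptide / Measured by: fluorescence polarization of the labelled Tn7 tracer / Medium: Tris buffer with calcium and detergent, pH 7.8 / Timing: 10 min compound pre-incubation, 3 h probe incubation at room temperature / Repeats: one replicate per compound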
mABHD4 conf: confirmation of mouse ABHD4 inhibitors; shares compounds with ABHD4 inh; purified mABHD4, FP-Rh probe fluorescence polarization; inhibition, % at 8.92 µM; actives 55% (n = 1,800); AID 720658;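 active = mean inhibition across replicates above the hit cutoff set in the primary screen, cut at about 30% in these data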;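 also: 0% = wild-type ABHD4 with DMSO and 100% = catalytically dead S159A mutant with DMSO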
Active calls of the source: *; nt = no result shown; + = active, no number; ! = a repeat was not active. An excerpt weighted towards active compounds, which were near 1.8% of everything screened.

SMILES | SIAE primary | ABHD4 inh | TCR-CD3 inh | HTRA1 inh | Tn6 DDE FP | DDE Tn7 FP inh | mABHD4 conf
O=C(NNC(=S)NC1CCCCC1)c1sc2ccccc2c1Cl | 12 | 31* | 6 | 9 | -2 | -5 | 22
CCCCNC(=O)C1(C(=O)C2CC2)CC(C(=O)OCC)=NO1 (configuration not stated) | 7 | -5 | nt | nt | -4 | 5 | nt
CCOc1ccc(S(=O)(=O)N(C)CC(=O)NCc2ccco2)cc1 | -10 | 3 | 6 | -5 | 0 | 5 | nt
CCN(CC)CCN1C(=O)C(=O)/C(=C(/O)c2c(C)[nH]c(C(=O)OC)c2C)C1c1cccs1 (configuration not stated) | 8 | 34* | 9 | 2 | -1 | -9 | -17
O=C1CN(C(=O)c2cccc([N+](=O)[O-])c2)CC(=O)N1 | 3 | 2 | -6 | 6 | -3 | 6 | nt
O=C(Nc1ccc2c(c1)OCO2)O[C@@H]1CC[C@@]23CCCN2C(=O)CCC[C@H]3C1 | 2 | 4 | nt | nt | 1 | 6 | nt
CCC(C)Sc1cc(-c2nc3ccccn3c2NC2CCCCC2)ccc1OC (configuration not stated) | 10 | 47* | 6 | -21 | -2 | 5 | 45*
O=C(OCc1cn(Cc2cccc(C(F)(F)F)c2)nn1)N1CCOCC1 | -3 | -1 | nt | nt | 0 | -1 | nt
CC(C)[C@H]1Cn2nnc(-c3ccccc3)c2Cn2c3ccccc3c(=O)n21 | 2 | 1 | nt | nt | -6 | -4 | nt
COc1ccc(-n2nc3c(=O)[nH][nH]c3cc2=O)cc1 | 0 | 32* | -6 | 16 | -8 | 1 | 42*
Cc1ccc(C(=O)/C=C/c2ccc(-c3ccccc3[N+](=O)[O-])o2)cc1 | -2 | 36* | -8 | 13 | 2 | 5 | -3
CCCC[C@H]1C2CC(OC(=O)NCCCc3ccccc3)C(C2)[C@H]2CCCCN21 (some centres not stated) | 2 | 3 | nt | nt | 5 | -1 | nt
COc1ccccc1NS(=O)(=O)c1ccc(C)c(C(N)=O)c1 | -3 | 9 | 2 | 6 | 2 | -1 | nt
Cc1ccc(Nc2nc(-c3ccc(O)c(O)c3)cs2)nc1 | 13 | 42* | 13 | nt | -1 | -7 | 53*
O=C(O)c1ccc(/C=N\Nc2ccc(S(=O)(=O)N3CCOCC3)cc2[N+](=O)[O-])cc1 | -5 | -16 | 7 | -3 | 0 | 1 | nt
COc1cccc(CNc2ncnc3cc(OC)c(OC)cc23)c1 | 0 | -6 | 3 | -10 | 3 | 2 | nt
COc1ccc(-n2c(SCC(=O)Nc3cc(C)c(NC(=O)c4ccccc4)cc3OC)nnc2-c2ccccc2F)cc1 | 2 | -4 | nt | nt | -2 | -4 | nt
c1ccc(-c2csc(Nc3ccc4c(c3)OCO4)n2)cc1 | 10 | 31* | 1 | nt | 2 | -4 | 27
COC(=O)C/C=C/[C@@H](C)[C@H](NC(=O)OCC(Cl)(Cl)Cl)c1ccc(-c2ccccc2)cc1 | -8 | -11 | nt | nt | -14 | 2 | nt
C=CCN1[C@@H](C)COc2cccc(N3CCSCC3)c2S1(=O)=O | -2 | 1 | nt | nt | 11 | -7 | nt
CC1=NN(c2ccccc2)C(=O)/C1=C/c1c(O)n(-c2ccc(F)cc2)[nH]c1=O | -20 | 37* | 9 | 10 | -9 | -2 | 47*
CCN(CC)S(=O)(=O)c1ccc(N2CCCC2)c(C(=O)OCC(=O)Nc2cc(C)on2)c1 | -6 | 45* | -13 | -24 | 3 | 1 | 61*
O=C(O)C1CCN(S(=O)(=O)c2ccc3[nH]ccc3c2)CC1 | 0 | 30* | 0 | 1 | -3 | 0 | 29
CC(=O)N1CCN(c2ccc(NCc3ccc(Br)o3)cc2)CC1 | 12 | 38* | 3 | 29 | 2 | 7 | 18
Cc1cc2cc3c(cc2n2c(SCC(=O)Nc4nc(-c5ccccc5)cs4)nnc12)OCO3 | 5 | 1 | nt | nt | 0 | 6 | nt
Cc1ccccc1NS(=O)(=O)c1ccc(OCC(=O)N2CCCC2)cc1 | -1 | -2 | 4 | 5 | -1 | 2 | nt
Cc1ccccc1N=Nc1c(N)[nH]n(-c2ccccc2)c1=O | 9 | 34* | nt | nt | 1 | 3 | 43*
CC1=NN(Cc2ccccc2)C(=O)C1C(c1ccccc1)C(C#N)C#N (configuration not stated) | 8 | 53* | 6 | 3 | 3 | -4 | -10

Compound activity (PubChem)
